Target: Adenosine receptor A2a (Homo sapiens, UniProt P29274)
Assay: Displacement of [3H]ZM241385 from human AA2AR expressed in HEK293T cells after 2 hrs by liquid scintillation counter
How it was run: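 Membranes of HEK293T cells stably expressing AA2AR (40 µg protein) incubated with 1.7 nM (final) [3H]ZM241385 in 50 mM Tris·HCl pH 7.4, 2 h at 25 °C with shaking. Nonspecific binding defined with 100 µM CGS21680. Filtered over GF/B, washed three times with ice-cold buffer. Compounds giving ≥50% inhibition at 10 µM went to concentration-response curves. pKi values, n=3 in duplicate.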

Chain of Adenosine receptor A2a (P29274 whole entry): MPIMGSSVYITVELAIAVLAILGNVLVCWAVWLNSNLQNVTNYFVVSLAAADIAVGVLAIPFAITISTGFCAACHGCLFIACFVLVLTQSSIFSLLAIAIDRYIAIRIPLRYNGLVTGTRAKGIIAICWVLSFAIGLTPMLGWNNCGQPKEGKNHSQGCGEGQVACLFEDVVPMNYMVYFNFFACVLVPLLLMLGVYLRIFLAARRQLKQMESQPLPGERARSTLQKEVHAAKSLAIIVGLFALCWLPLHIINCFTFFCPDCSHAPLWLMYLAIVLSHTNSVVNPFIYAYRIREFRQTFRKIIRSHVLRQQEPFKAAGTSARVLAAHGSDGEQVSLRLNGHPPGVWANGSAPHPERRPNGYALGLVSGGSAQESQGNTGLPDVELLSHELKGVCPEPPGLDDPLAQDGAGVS

## COc1cc(CN=Nc2ncnc3sc4c(c23)CCCC4)ccc1O
  Ki: 5.01 µM

## N#CC(N=Nc1ccc(S(N)(=O)=O)cc1)c1nc2ccccc2[nH]1 (configuration not stated)
  Ki: 5.01 µM
